# Screening data from PubChem.
# The list is not random: actives were taken first. Their share in the collection is about 1.5%.
# CCR6 antagonist: antagonists of human CCR6 receptor; inhibition, % at 20 µM; AID 493098; CHO-K1 CCR6 PathHunter beta-arrestin, luminescence, CCL20-stimulated; 340,000 tested, 0.49% active;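 active means compounds whose inhibition of the agonist-driven luminescence signal at 20 µM reaches about 50%, limit read from the data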;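 further: cells stimulated with CCL20 at 14 nM final; plate controls were DMSO with CCL20 for no effect and DMSO without agonist for full effect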
# Target sequence (P51684 whole entry, looked up): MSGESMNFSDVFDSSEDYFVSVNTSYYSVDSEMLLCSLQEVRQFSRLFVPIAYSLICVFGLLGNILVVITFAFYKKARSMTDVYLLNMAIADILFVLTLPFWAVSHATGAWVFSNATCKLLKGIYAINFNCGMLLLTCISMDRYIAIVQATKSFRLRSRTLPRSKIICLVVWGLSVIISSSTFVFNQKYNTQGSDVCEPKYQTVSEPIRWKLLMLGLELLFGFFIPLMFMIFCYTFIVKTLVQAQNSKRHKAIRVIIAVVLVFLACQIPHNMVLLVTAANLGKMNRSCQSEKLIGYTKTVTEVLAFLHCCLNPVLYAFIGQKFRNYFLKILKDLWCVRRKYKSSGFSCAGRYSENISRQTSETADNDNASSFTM
# APJ antagonist: antagonists of human APJ apelin receptor; 330,000 tested, 0.32% active; P35414; CHO-K1 APJ beta-arrestin complementation, luminescence; inhibition, % at 20 µM;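 active means inhibition above about 40% at 20 µM, limit read from the data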;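 further: cells challenged with 10 nM apelin-13 agonist together with compound; plate controls were apelin-13 plus DMSO wells for no effect and DMSO wells lacking apelin-13 for full effect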
# APJ ag: agonists of human APJ apelin receptor. P35414. CHO-K1 APJ PathHunter beta-arrestin, luminescence; 0% DMSO wells, 100% apelin. activation, % at 20 µM. 330,000 tested, 0.11% active. AID 2520;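 active means activation more than six SD over the plate average, tested at 20 µM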;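 further: 0% = DMSO alone and 100% = apelin-13 at 10 nM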
#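 Assay system: CHO-K1 APJ beta-arrestin complementation cell line / Compound: single test compound dose, 20 µM final, 1% DMSO / Times: overnight seeding, 90 min compound at 25 °C, 1 h detection / Technique: beta-gal luminescence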
# CXCR6 block: blocks human CXCR6 beta-arrestin recruitment. CHO-K1 PathHunter CXCR6 beta-arrestin, luminescence. inhibition, % at 20 µM. 360,000 tested, 0.36% active. AID 602244; in the data active means inhibition above about 34%, passing the limit was not always enough;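 further: antagonist mode with CXCL16 agonist at 10 nM final; 0% = 10 nM CXCL16 with DMSO and 100% = unstimulated wells without agonist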
# EBI2 block: antagonists of human EBI2 receptor. 360,000 tested, 0.81% active. inhibition, % at 5 µM. EBI2 beta-arrestin recruitment, luminescence, 7a,25-OHC stimulated; in the data active means inhibition above about 38%;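 further: enzyme fragment complementation signal reports receptor beta-arrestin coupling in cells; 0% = agonist plus DMSO wells and 100% = wells without agonist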
# EBI2 antag conf: EBI2 (human) antagonism, single concentration confirmation. 2,400 tested, 29% active. inhibition, % at 5 µM. shares compounds with EBI2 block. EBI2 beta-arrestin luminescence, 7a,25-OHC antagonism;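 active means inhibition of at least 50%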
# EBI2 ag: activates EBI2, counter-screen for EBI2 antagonists. shares compounds with EBI2 block. EBI2-expressing cells, agonist mode, luminescence, 60 min; 0% vehicle, 100% 7α,25-dihydroxycholesterol control. activation, % at 5 µM. 2,400 tested, under 10 active. AID 652000;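 active means activation of at least 50%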
# bGal cs: inhibits E. coli beta-galactosidase, counter-screen for EBI2 antagonists; shares compounds with EBI2 block; 2,400 tested, 1% active; AID 652176; purified beta-galactosidase, luminescent Galacton Star, 15 min; inhibition, % at 5 µM;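 active means replicate-average signal at least 3 plate SD below neutral wells, shown as high inhibition, flagging enzyme-inhibiting false positives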;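 further: 0% = DMSO wells with enzyme and 100% = wells lacking enzyme; higher means stronger loss of beta-gal luminescence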
# * = called active by the depositor; / = no result given.
SMILES,CCR6 antagonist,APJ antagonist,APJ ag,CXCR6 block,EBI2 block,EBI2 antag conf,EBI2 ag,bGal cs
CCCN1C(=O)/C(=C/c2ccc(C)s2)SC1=Nc1ccc(OC)cc1,22,13,-7,10,13,/,/,/
COC(=O)C1=C(C(=O)OC)[C@@H]2N(C)c3ccc(OC)cc3[C@@]23C[C@@H](C(=O)OC)N(C(=O)c2cc(C)oc2C)C3=N1,14,14,5,/,/,/,/,/
CN(Cc1ccccc1)C(=O)c1cnc(Cc2c[nH]c3ccccc23)c(I)c1,/,/,/,-12,9,/,/,/
O=C(Nc1ccc(Nc2ccccc2)cc1)c1ccc(Cl)cc1,0,2,0,-1,4,/,/,/
COc1cccc(OCCNc2cc(N3CCCCC3)ccc2[N+](=O)[O-])c1,24,24,-6,28,61*,46,0,6
COc1ccc(CCn2c(C)ccc2C)cc1OC,/,9,1,/,/,/,/,/
Cc1ccc(N(CC(=O)NCCSc2nc3ccccc3s2)S(=O)(=O)c2ccccc2)c(C)c1,9,-2,-2,7,46*,14,0,2
Cc1ccc(NC(=O)N2CCN(C/C=C/c3ccccc3)CC2)cc1,5,-2,1,1,45*,17,2,4
O=C1C=C(c2ccc(OC(F)(F)F)cc2)C[C@@H](c2ccc(F)cc2)C1,12,7,-3,3,52*,38,0,-8
CCOc1ccc(NC(=S)N2c3ccccc3CC2C)cc1 (stereo unspecified),-7,-10,0,-17,66*,-5,0,5
COc1ccccc1NC(=O)CCCCCN1C(=O)c2cccc([N+](=O)[O-])c2C1=O,-5,-4,-1,2,3,/,/,/
CN(C)/C=C1\C(=O)ON=C1c1ccccc1,3,0,-6,-12,-11,/,/,/
CCOC(=O)CN(C(=O)CSc1nnc(CNc2ccc(C)cc2C)o1)c1ccccc1,-18,-8,-2,0,45*,21,-2,-10
COc1ccc(C(=O)CC(=O)C(=O)Nc2ccc(OC)c(Cl)c2)cc1,15,9,-2,9,-8,/,/,/
COc1ccc2cc(C(=O)N3CCN(c4ccc(F)cc4)CC3)[nH]c2c1,-12,-3,-4,-6,64*,50*,-1,-16
COC(=O)[C@@]12C[C@@H](CC(=O)NCc3cccc4ccccc34)C(=O)N(Cc3ccc4c(c3)OCO4)C1=CCC(C)(C)C2,/,/,/,/,11,/,/,/
CSc1ccc(C(=S)N2CCN(C(c3ccccc3)c3ccccc3)CC2)cc1,0,9,-5,15,83*,39,1,8
CC(C)c1nnc(NC(=O)C2CCN(C(=O)Nc3ccc(Cl)cc3)CC2)s1,5,4,0,1,12,/,/,/
COc1cc(CCC(=O)N2CCN(S(=O)(=O)c3ccc(C)c(C)c3)CC2)cc(OC)c1OC,-9,11,0,-2,12,/,/,/
CCCN(CCC)C(=O)C1CCN(c2ccc(S(=O)(=O)N3CCOCC3)cc2[N+](=O)[O-])CC1,3,1,2,8,62*,25,1,1
Cc1ccc(/C=N/Nc2ccc3c(C(F)(F)F)cc(C(F)(F)F)nc3n2)cc1,10,15,-2,10,55*,40,2,4
OC(COc1ccc2cc(Br)ccc2c1)CN1CCN(c2ccccn2)CC1 (stereo unspecified),-6,16,-3,-13,82*,49,1,-13
CC(C)(C)NC(=O)N1CCN(c2ncccc2C(F)(F)F)CC1,11,11,1,-4,-14,/,/,/
O=C(NCc1ccc(Cl)cc1)N1CCN(S(=O)(=O)c2ccccc2)CC1,14,7,-1,-5,45*,25,0,9
CCOc1ccccc1NC(=S)NCc1cccn1C,5,15,-1,-2,4,/,/,/
SMILES,CCR6 antagonist,APJ antagonist,APJ ag,CXCR6 block,EBI2 block,EBI2 antag conf,EBI2 ag,bGal cs
Cc1ccc(CNC(=O)C2CCN(S(=O)(=O)N3CCC4(CC3)OCCO4)CC2)cc1,14,-3,0,-4,45*,15,0,-9
COc1ccc(/C=C/C(=O)N2CCN(S(=O)(=O)c3ccccc3)CC2)cc1OC,0,-15,-3,-5,46*,20,1,4
COC(=O)c1ccc2nc(-c3ccc(C#N)cc3)c(Cc3ccsc3)n2c1,/,/,/,14,63*,52*,-1,-17
O=C(CSCc1c(Cl)cccc1Cl)Nc1ccccc1-c1ccccc1,37,/,/,7,41*,27,1,1
Cc1ccc(NC(=O)C2(C)CCN2C(=O)Cc2cc(F)ccc2F)cc1 (stereo unspecified),/,/,/,1,-11,/,/,/
COc1ccc(NC(=O)c2cc(-c3cc(F)ccc3OC(C)C)n[nH]2)cc1OC,/,/,/,-4,19,/,/,/
COc1ccc(OCC(O)CN2CCC(CN3C(=O)c4cccc5cccc(c45)C3=O)CC2)cc1 (stereo unspecified),22,3,-6,-14,44*,20,1,6
Cc1nc(N2CCC(C)CC2)c2c(C)c(C(=O)Nc3ccccc3C(F)(F)F)sc2n1,-1,-19,1,-14,45*,15,0,-10
Cc1cc(C)cc(NC(=O)C(=O)NCC2CCCO2)c1 (stereo unspecified),-3,14,-3,-1,-9,/,/,/
CCOC(=O)N1CCN(C(=O)c2cc3cc(C)ccc3[nH]2)CC1,-14,-5,-3,6,88*,67*,0,7
COc1ccc(OCC(O)CN2CCN(c3ccc(Cl)cc3)CC2)cc1 (stereo unspecified),-6,-9,-4,-4,47*,34,-1,-7
C[C@H](CO)N1C[C@H](C)[C@@H](CN(C)S(=O)(=O)c2cccc(F)c2)Oc2ncc(Br)cc2C1=O,/,/,/,-3,-1,/,/,/
CC(C)N(C)c1ncnc2c1ncn2[C@H]1CN(Cc2ccncc2)C[C@@H](CO)O1,/,/,/,2,10,/,/,/
Nc1[nH]c(C(=O)c2ccccc2)c(-c2ccccc2C(F)(F)F)c1C(=O)c1cccs1,/,/,/,7,45*,20,-1,-7
COc1cccc(C(C(=O)NC2CCCCC2)N(C(=O)c2cccs2)c2ccc3c(c2)OCO3)c1 (stereo unspecified),19,11,-5,4,48*,27,-2,-8
O=C(C1=C[C@@H](c2ccc(Br)cc2)C[C@@H](OCc2ccc(CO)cc2)O1)N1CCN(Cc2ccc3c(c2)OCO3)CC1,6,-18,2,4,41*,-1,-1,-14
CC(NS(=O)(=O)CCNC(=O)c1ccccc1)c1ccccc1 (stereo unspecified),1,19,-4,-3,1,/,/,/
O=C(NCc1ccc(F)cc1)C1CCCN(C(=O)Nc2ccccc2)C1 (stereo unspecified),-6,-2,1,-2,50*,19,0,6
CCCCCC(=O)Nc1ccc(C(=O)COC(=O)c2ccccn2)cc1,7,-8,-6,4,2,/,/,/
O=C(/C=C/c1ccccc1)NNC(=O)c1cccc(Cl)c1,10,6,-2,-11,1,/,/,/
